Laboratory results taken from ChEMBL document CHEMBL3244397, “New dopaminergic and potential anti-parkinson compounds, N,N-disubstituted beta-(3,4-dihydroxyphenyl)ethylamines” (J Med Chem, 1978).

How the values were obtained:
Mus musculus [1] = assay: Antiparkinsonian activity in caudectomized mouse assessed as duration of curvature at 0.348 umol/g, ip; assay type: functional
How it was run: (§1)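 Hydrochlorides in 0.9% saline (0.4-0.6 mL) were given ip in random groups of six, with 5-6-day intervals between retests. A blinded observer recorded onset and duration of asymmetric posture; mean and SE per six mice.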

Mus musculus [2] = assay: Antiparkinsonian activity in caudectomized mouse assessed as duration of curvature at 0.087 umol/g, ip; assay type: functional; how it was run: as §1
Mus musculus [3] = assay: Antiparkinsonian activity in caudectomized mouse assessed as onset of curvature at 0.348 umol/g, ip; assay type: functional; how it was run: as §1
Rattus norvegicus [4] = assay: Antiparkinsonian activity in Nigra-lesioned rat assessed as number of turns per 98 mins at 0.087 umol/g, ip; assay type: functional
How it was run: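 Male Sprague-Dawley rats given 6-hydroxydopamine stereotaxically into the right substantia nigra. Used ≥4 weeks post-lesion if they rotated away from the lesion after reference agonist (1.0 µg/g ip). Compounds given ip as hydrochloride salts in 0.9% saline, […], to the same six rats at 5-day intervals. Turns counted in automatic rotometers. Mean ± SE of total turns and duration.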

Mus musculus [5] = assay: Antiparkinsonian activity in caudectomized mouse assessed as onset of curvature at 0.087 umol/g, ip; assay type: functional; how it was run: as §1
Rattus norvegicus [6] = assay: Antiparkinsonian activity in Nigra-lesioned rat assessed as number of turns per 45 mins at 0.087 umol/g, ip; assay type: functional
How it was run: (§2)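 Male Sprague-Dawley rats given 6-hydroxydopamine stereotaxically into the right substantia nigra. Used ≥4 weeks later if they turned away from the lesion after la (1.0 µg/g). The same six rats were dosed ip at 5-day intervals as hydrochloride in 0.9% saline; a saline-injected rat served as control. Turns were counted in automatic rotometers; mean and SE of total turns and duration.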

Mus musculus [7] = assay: Antiparkinsonian activity in caudectomized mouse assessed as duration of curvature at 0.435 umol/g, ip; assay type: functional; how it was run: as §1
Mus musculus [8] = assay: Antiparkinsonian activity in caudectomized mouse assessed as duration of curvature at 0.174 umol/g, ip; assay type: functional; how it was run: as §1
Mus musculus [9] = assay: Antiparkinsonian activity in caudectomized mouse assessed as onset of curvature at 0.174 umol/g, ip; assay type: functional; how it was run: as §1
Rattus norvegicus [10] = assay: Antiparkinsonian activity in Nigra-lesioned rat assessed as number of turns per 79 mins at 0.087 umol/g, ip; assay type: functional; how it was run: as §2
Mus musculus [11] = assay: Toxicity in caudectomized mouse assessed as mortality at 0.305 umol/g, ip; assay type: organism-based; settings: in vivo
How it was run: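 Caudectomized mice, screened for postural response to la (1.0 µg/g), received hydrochloride ip in 0.9% saline. Deaths during behavioural observation were recorded; in one case eight mice were tested.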

Mus musculus [12] = assay: Antiparkinsonian activity in caudectomized mouse assessed as duration of curvature at 0.305 umol/g, ip; assay type: functional; how it was run: as §1
Rattus norvegicus [13] = assay: Antiparkinsonian activity in Nigra-lesioned rat assessed as number of turns at 0.348 umol/g, ip; assay type: functional; how it was run: as §2
Rattus norvegicus [14] = assay: Antiparkinsonian activity in Nigra-lesioned rat assessed as number of turns per 48 mins at 0.087 umol/g, ip; assay type: functional; how it was run: as §2
Rattus norvegicus [15] = assay: Antiparkinsonian activity in Nigra-lesioned rat assessed as number of turns per 83 mins at 0.003 umol/g, ip; assay type: functional; how it was run: as §2
Mus musculus [16] = assay: Antiparkinsonian activity in caudectomized mouse assessed as onset of curvature at 0.003 umol/g, ip; assay type: functional; how it was run: as §1
Mus musculus [17] = assay: Antiparkinsonian activity in caudectomized mouse assessed as duration of curvature at 0.003 umol/g, ip; assay type: functional; how it was run: as §1

Row | SMILES | Time (Mus musculus [1]) | Time (Mus musculus [2]) | Time (Mus musculus [5]) | also measured
1 | CN(CCc1ccccc1)CCc1ccc(O)c(O)c1.Cl | 21.2 min | 0 min |  | Time (Mus musculus [3]): 6.7 min
2 | CCCN(CCc1ccccc1)CCc1ccc(O)c(O)c1.Cl |  | 15.4 min | 5 min | Activity (Rattus norvegicus [4]): 1065
3 | CCCCN(CCC)CCc1ccc(O)c(O)c1.Cl |  | 6.5 min | 4.6 min | Activity (Rattus norvegicus [6]): 552
4 | CCCCN(CCCC)CCc1ccc(O)c(O)c1.Cl | 0 min |  |  | Time (Mus musculus [7]): 0 min
5 | CCCCCNCCc1ccc(O)c(O)c1.Cl | 0 min |  |  | 
6 | CCCCCN(C)CCc1ccc(O)c(O)c1.Cl | 20.6 min | 0 min |  | Time (Mus musculus [8]): 2.5 min; Time (Mus musculus [9]): 3.8 min; Time (Mus musculus [3]): 14.6 min
7 | CCCCCN(CCC)CCc1ccc(O)c(O)c1.I |  | 14 min | 4.2 min | Activity (Rattus norvegicus [10]): 628
8 | CCCCCN(CCCCC)CCc1ccc(O)c(O)c1.Cl |  |  |  | Activity (Mus musculus [11]): Toxic; Time (Mus musculus [12]): 0 min
9 | CC(C)CNCCc1ccc(O)c(O)c1.Cl | 0 min |  |  | 
10 | CC(C)CN(C)CCc1ccc(O)c(O)c1.Cl | 31.8 min | 0 min |  | Time (Mus musculus [8]): 2.8 min; Time (Mus musculus [9]): 4 min; Time (Mus musculus [3]): 3.6 min
11 | CCCN(CCc1ccc(O)c(O)c1)CC(C)C.Cl |  | 10 min | 3.9 min | 
12 | Cl.Oc1ccc(CCNCCc2ccccc2)cc1O | 0 min |  |  | 
13 | CCCCN(CCC)CCc1ccc2c(c1)OCO2.Cl | 0 min |  |  | Activity (Rattus norvegicus [13]): 0
14 | CCCCN(CCC)CCc1ccc(O)c(O)c1.I |  | 6.7 min | 3.5 min | Activity (Rattus norvegicus [14]): 457
15 | CN1CCc2cccc3c2[C@H]1Cc1ccc(O)c(O)c1-3 [APOMORPHINE] |  |  |  | Activity (Rattus norvegicus [15]): 828; Time (Mus musculus [16]): 5 min; Time (Mus musculus [17]): 14.2 min
